Results as given in ChEMBL document CHEMBL4513216, “Probing the Open Global Health Chemical Diversity Library for Multistage-Active Starting Points for Next-Generation Antimalarials” (ACS Infect Dis, 2020).

Assay: Toxicity liver stage against HepG2, at 10uM
Format: cell-based
Design: test concentration 10 uM, cell line HepG2-A16-CD81EGFP
Conditions: human, HepG2-A16-CD81EGFP cells; read-out: INHIBITION
Outline: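 Uninfected HepG2-A16-CD81EGFP cells, 3 × 10^3 per well, 1536-well, plated on prespotted compound at 10 μM final, parasite-free screening media added to match infected plates; puromycin 10 μM positive, DMSO 0.5% negative; run in parallel with 48 h PbLuc assay at 37 °C, 5% CO2; viability by CellTiter-Glo luminescence, normalized to controls.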

SMILES | cytotoxicity at 10 µM
Fc1ccc(Cn2ncc3c2CN(c2ncccn2)C3)cc1 | 1.5%
Cc1ccccc1NC1CCN(C(=O)CCc2ccco2)CC1 | -16.2%
O=C1[C@H]2CN(C(=O)[C@H]3CCCO3)C[C@H]2CN1CCN1CCCC1 | -3.66%
CCn1c(C)cc(C(=O)N2CCCC(c3nc(C)no3)C2)c1C (configuration not stated) | -3.39%
O=C(CCc1nc2cc(Br)cnc2[nH]1)NCCCn1ccnc1 | 0.905%
COc1ccc(CN2CCCCCC2c2cccs2)c(O)c1 (configuration not stated) | 3.6%
CCNc1cc2c(nn1)CCN(C(=O)c1cc3cc(C)ccc3o1)C2 | -18.7%
O=C(Nc1cnn(-c2ccccc2Cl)c1)NC1CCC(O)CC1 (configuration not stated) | -2.49%
O=C1[C@@H]2CCN(Cc3ccoc3)C[C@@H]2OCCN1c1ccccc1 | -0.928%
CN(Cc1ccc([S+](C)[O-])cc1)c1ccc(Br)cn1 (configuration not stated) | 11.8%
O=c1[nH]cnc2[nH]c(N3CCOCC3)nc12 | 2.9%
Fc1cccc(O[C@@H]2C[C@H]3CN(Cc4ccccn4)CCN3C2)c1 | -154%
COCc1c(Br)cccc1NC(=O)CC(F)(F)F | 2.38%
N#Cc1ccc(CNC(=O)C2=NN(c3ccccc3)C(=O)CN2)cc1 | -1.8%
CC(C)(C)c1ncc(C(=O)NC(C(N)=O)c2ccccc2)s1 (configuration not stated) | -1.96%
CCc1ccc2nc(C)cc(C(=O)N[C@@H]3CCCNC3)c2c1 | -5.09%
COCCN(Cc1ccc(F)cc1Cl)C(=O)c1cc(C)no1 | 8.75%
CS(=O)(=O)c1ccccc1NC(=O)N[C@@H]1c2ccccc2C[C@@H]1O | -42.2%
CC(c1ccccc1F)N(C(=O)CSCC(N)=O)C1CC1 (configuration not stated) | -54.9%
O=C(CC(F)(F)F)N1CCC2(CCCN(c3nncs3)C2)C1 (configuration not stated) | -105%
CCCn1nc(C(=O)NC2(c3ccc(Cl)cc3)CCCC2)ccc1=O | 9.46%
CN(Cc1noc(C2CC2)n1)C1CCN(Cc2ccncc2)C1 (configuration not stated) | -10.6%
Cc1ncc(C)c(N2Cc3cnn(Cc4ccc(F)cc4)c3C2)n1 | 3.3%

SMILES | cytotoxicity at 10 µM
COc1ccc(NC(=O)Nc2cnc(N3CCN(C)CC3)nc2)cc1Cl | -19.8%
CCCN(C)CC1CCN(c2ccc(Br)c(C)n2)C1 (configuration not stated) | 14.8%
COC(=O)C(NC(=O)c1ccc(C)cc1C)c1cccnc1 (configuration not stated) | -41.9%
CC(C)CN1CCCC1c1ccc(C(=O)Nc2cc[nH]n2)s1 (configuration not stated) | 10.3%
COCCCN(Cc1cc(O)nc2ccccc12)C(=O)NC(C)C | 0.829%
OCC1CCCN1c1cc(NCc2ccsc2)ncn1 (configuration not stated) | 38.8%
COc1ccc(CCCN2C(=O)O[C@@H]3CN(C4CCOCC4)C[C@@H]32)cc1 | -1.47%
CCN(CC)C(=O)CCNC(=O)c1ccccc1N1CCOCC1 | -0.768%
CCCn1ncnc1C(C)NC(=O)C1CCN(CC(N)=O)CC1 (configuration not stated) | -140%
CN(CC(=O)N1CCCC1Cn1cccn1)C1CC1 (configuration not stated) | -9.39%
CNc1cc(N2CCCC2CNCc2csc(C(C)C)n2)ncn1 (configuration not stated) | -14.9%
CCCc1[nH]n(C)c(=N)c1-c1ccc2c(c1)OCO2 | -51.5%
CC(C)C(=O)N1CCCC(c2cncc(Oc3cccnc3)n2)C1 (configuration not stated) | -2.83%
CC(=O)NCCC(=O)NCc1cccnc1-n1cnc2ccccc21 | -14.2%
CC(C)CN1CCN(C(=O)c2cccnc2-n2cncn2)CC1 | 1.53%
CC(CO)NC(=O)c1ccc2[nH]/c(=N\S(C)(=O)=O)sc2c1 (configuration not stated) | -3.24%
CNS(=O)(=O)Cc1ccc(CNc2cncc(-n3cccn3)n2)cc1 | -4.66%
CN(c1ccc(CNC(=O)c2c[nH]c(=O)c(Cl)c2)cc1)C1CCCCC1 | 88.9%
c1ccc(Cn2cccn2)c(CNCc2cnc(N3CCCC3)nc2)c1 | -5.34%
CCN1C[C@@H]2C[C@H](C(=O)NCc3cccnc3)[C@H](C1)O2 | 2.01%
COCCN1C[C@@H]2CC[C@H]1CN(C(=O)CCn1cc(Cl)cn1)C2 | 7.62%
O=C(N[C@@H]1CCCNC1)C1(Oc2ccc(Cl)cc2)CCNCC1 | -4.73%
O=C(C1CC1)N1CCN2C[C@H](c3ccccc3)[C@@H](CO)[C@H]2C1 | 4.9%

SMILES | cytotoxicity at 10 µM
Cc1occc(=O)c1OCc1noc(C(=O)NCC2CC2)n1 | -2.51%
Cc1c(-c2ccccc2)ncn1CC(c1cccnc1)N1CCOCC1 (configuration not stated) | 2.11%
Cc1cc(C(=O)N2CCCC(n3ccnc3C)C2)c(C)s1 (configuration not stated) | -16%
Cc1cc(C(=O)Nc2ccn(CCCN3CCCC3)n2)c(C)o1 | -7.12%
FCCOc1cccc(NCc2c[nH]nc2-c2cccnc2)c1 | 1.14%
CCc1nc(CN2CCCC(NCc3nc4ccccc4o3)C2)no1 (configuration not stated) | -3.81%
Cc1cc(C2CCCCCN2Cc2cn(C)nc2C)no1 (configuration not stated) | -20.4%
Cc1csc(NC(=O)c2cccnc2N2CCOCC2)n1 | -4.75%
COc1cc(CN(CCCN(C)C)Cc2ccccn2)cc2c1OCO2 | 1.44%
Fc1ccc2c(c1)C(NCc1nnc3n1CCCCC3)CCCO2 (configuration not stated) | -9.52%
CC1c2ncc(Cn3cncn3)n2CCN1C(=O)N(C)C (configuration not stated) | 0.267%
Cn1cc(CCNC(=O)C2(c3cccc(Cl)c3)CC2)cn1 | 0.33%
CNC(=O)c1cccc(CNC(=O)C2CC(=O)N(CCN(C)C)C2)c1 (configuration not stated) | 1.01%
CC(C)N1CCOC(CC(=O)N2CCCN(Cc3cccs3)CC2)C1 (configuration not stated) | -12.2%
CC(CO)N(C)C(=O)c1cn(-c2ccc(Br)cc2)cn1 (configuration not stated) | -2.87%
CNC(=O)c1n[nH]c2c1C(c1cccc3c1OC(C)(C)C3)CC(=O)N2 (configuration not stated) | 0.0642%
COc1ccc(CCN2CCCC(n3cncn3)C2)cc1 (configuration not stated) | -6.2%
Fc1ccc(OCCCN2CCOC(Cn3cncn3)C2)cc1 (configuration not stated) | -1.03%
CCOC(=O)N1CCN(Cc2ccc(OCc3nccn3C)cc2)CC1 | -9.34%
Cc1noc(C2CN(S(C)(=O)=O)Cc3ccnn3C2)n1 (configuration not stated) | 4.92%
O=c1[nH]nc2nc(N3CCSCC3)ccn12 | -13.5%
CNC(=O)C1(c2cnccn2)CCCN1C(=O)c1ccc(OC)cc1 (configuration not stated) | -12.9%
COCCCC(=O)N1CCC(Nc2cccnn2)CC1 | -3.69%

SMILES | cytotoxicity at 10 µM
Cn1c(CN2CCN(c3cccnc3)CC2)cc2ccccc21 | 5.33%
Cc1cnn(CC2CCCN2Cc2noc(C3CC3)n2)c1 (configuration not stated) | -17.3%
COc1cc(S(=O)(=O)N2CCc3ccc(F)cc32)cc(C(=O)O)c1OC | 7.12%
Cc1nc(NCCc2ccccc2)cc(C(=O)N2CCCCC2)n1 | -6.27%
COCCOc1cc(C(=O)N2CC(C)c3ccccc32)ccn1 (configuration not stated) | 2.16%
CN(Cc1ccc2c(c1)OCCO2)C(=O)NCCc1cnn(C)c1 | -9.12%
N#CC1(C(=O)N2CCCN(c3nccs3)CC2)CCCCC1 | -5.83%
COC1CCN(CCNC(=O)NC(C)c2cccc(Cl)c2)CC1 (configuration not stated) | -2.46%
O=S(=O)(CC1CCCO1)Nc1cc(Cl)ccc1-n1cccn1 (configuration not stated) | 3.55%
CCN(CC)C(=O)c1cc(C2CCCN2C)ccn1 (configuration not stated) | -3.24%
Cc1cc(CC(C)Nc2nc(-c3cccnc3)nc3c2CNC3)[nH]n1 (configuration not stated) | 3.28%
CCOCC(O)CN1CCN(C(=O)C2CCC2)CC1 (configuration not stated) | -11.8%
Cc1cc(C)c(CNC(=O)NCC(O)c2ccccc2F)c(=O)[nH]1 (configuration not stated) | -0.185%
CCc1ccc(CN2CCC(CNS(=O)(=O)C3CC3)C2)nc1 (configuration not stated) | -4.69%
Cc1ccc(S(C)(=O)=O)cc1C(=O)NS(=O)(=O)c1cccs1 | 0.532%
CCc1cnc(CN(C)C(=O)NC2CCN(CC3CC3)C2)s1 (configuration not stated) | -3.86%
COCCNC(=O)Cn1cc(OCc2ccc(F)cc2)c(=O)cc1CO | 2.73%
O=S(=O)(Cc1ccccc1Cl)CC(O)CO (configuration not stated) | 6.44%
COCCN1CC[C@@H](OC)[C@@H]1Cc1ccccc1 | 4.9%
Cc1cccc(CN2CC3(CCN(Cc4ccoc4)CC3)OCC2=O)n1 | -3.18%
N#Cc1ccnc(N2CCN(C3CCOC3=O)CC2)c1 (configuration not stated) | -1.98%
Cc1noc(Cl)c1CCC(=O)N1CCc2sccc2C1 | 2.65%
CC(c1nc(C2CC2)no1)N1CCN(CCn2ccccc2=O)CC1 (configuration not stated) | 25.8%

SMILES | cytotoxicity at 10 µM
COc1cccc(-c2nc(CNCCc3cccnc3)cs2)c1 | -1.77%
Cc1csc(N2CCN(C(=O)c3c(C)oc(C)c3C)CC2)n1 | -14%
CNCC(=O)N1CCCC(c2cccc(Nc3nc(C)cc(C)n3)n2)C1 (configuration not stated) | -5.07%
CC(C)C(NC(N)=O)C(=O)NCc1ccc(N2CCCC2)nc1 (configuration not stated) | -16.9%
CNC(=O)CN1CCOCC12CCN(C(=O)c1ccc(C)cc1)CC2 | -87.6%
Cc1ccccc1OCC(=O)N1CCN(C2CCOC2=O)CC1 (configuration not stated) | -19.3%
O=C(NCc1cncc2c1CCN(C1CCOC1)C2)c1ccco1 (configuration not stated) | 0.797%
O=C(O)[C@@H]1CN(C(=O)CSCC2CC2)C[C@H]1c1ccncc1 | -17.6%
Cc1cc(C(=O)Nc2ccn(CCCN3CCCC3)n2)no1 | -4.13%
CC(=O)N(Cc1ncc(C)o1)C1CCN(CCc2cccs2)C1 (configuration not stated) | -8.85%
Fc1ccc(F)c(CN2CCC(c3cnccn3)CC2)c1 | -1.61%
COc1ccc(C)cc1CN1CCN(Cc2nccn2C)CC1 | 5.5%
CCCn1cc(C(=O)NC2CCC(n3cnnc3)CC2)c(C)n1 (configuration not stated) | 0.642%
CS(=O)(=O)CCSCc1ccc(Br)c(F)c1 | 0.49%
COCCN1CCC(CNc2nccc(-c3cnn(C)c3)n2)CC1 | -130%
CN1CCC2(CC1)OC(C(=O)NCc1cccnc1)Cn1ccnc12 (configuration not stated) | -87.3%
CC(C)c1nc(CN2CCN(C(=O)CC3CCCCC3)CC2)no1 | -0.95%
CNC(=O)[C@@]12CCC3(CCN(S(C)(=O)=O)CC3)[C@@H]1CN(S(C)(=O)=O)C2 | -16.1%
CCc1nc(CN(C)C(=O)c2cc(CN(CC)CC)c(CC)o2)no1 | 0.9%
CC(C)N1CCO[C@H]2CN(C(=O)c3ccc(N(C)C)cc3)C[C@H]21 | 3.19%
